Tests used:
[1] = test system: NCI-H460; experiment: Growth inhibition of human NCI-H460 cells measured after 48 hrs by sulforhodamine B assay; assay type: functional
Summary of the method: (§1)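 Panel of 39 human cancer cell lines tested at the Japanese Foundation for Cancer Research. Five concentrations per compound, spanning 10⁻¹¹–10⁻⁷ M, 10⁻¹⁰–10⁻⁶ M or 10⁻⁸–10⁻⁴ M, were used to build dose-response curves. GI₅₀ is the concentration giving 50% growth inhibition relative to control.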

[2] = test system: St-4; experiment: Growth inhibition of human St-4 cells measured after 48 hrs by sulforhodamine B assay; assay type: functional; summary of the method: as §1
[3] = test system: RXF 631; experiment: Growth inhibition of human RXF 631 cells measured after 48 hrs by sulforhodamine B assay; assay type: functional; summary of the method: as §1
[4] = test system: ACHN; experiment: Growth inhibition of human ACHN cells measured after 48 hrs by sulforhodamine B assay; assay type: functional; summary of the method: as §1
[5] = test system: NCI-H226; experiment: Growth inhibition of human NCI-H226 cells measured after 48 hrs by sulforhodamine B assay; assay type: functional; summary of the method: as §1
[6] = test system: MDA-MB-231; experiment: Growth inhibition of human MDA-MB-231 cells measured after 48 hrs by sulforhodamine B assay; assay type: functional; summary of the method: as §1
[7] = test system: MKN-7; experiment: Growth inhibition of human MKN-7 cells measured after 48 hrs by sulforhodamine B assay; assay type: functional; summary of the method: as §1
[8] = test system: LOX IMVI; experiment: Growth inhibition of human LOX IMVI cells measured after 48 hrs by sulforhodamine B assay; assay type: functional; summary of the method: as §1
[9] = test system: KM12; experiment: Growth inhibition of human KM12 cells measured after 48 hrs by sulforhodamine B assay; assay type: functional; summary of the method: as §1
[10] = biological target: Histone deacetylase 1 (Homo sapiens, UniProt Q13547); experiment: Inhibition of human HDAC1 expressed in 293T cells using Ac-KGLGK(Ac)-MCA as substrate incubated for 30 mins in presence of 0.1 mM DTT by fluorescence plate reader assay; design: species or system HEK293T
Chain of Histone deacetylase 1 (Q13547 whole entry): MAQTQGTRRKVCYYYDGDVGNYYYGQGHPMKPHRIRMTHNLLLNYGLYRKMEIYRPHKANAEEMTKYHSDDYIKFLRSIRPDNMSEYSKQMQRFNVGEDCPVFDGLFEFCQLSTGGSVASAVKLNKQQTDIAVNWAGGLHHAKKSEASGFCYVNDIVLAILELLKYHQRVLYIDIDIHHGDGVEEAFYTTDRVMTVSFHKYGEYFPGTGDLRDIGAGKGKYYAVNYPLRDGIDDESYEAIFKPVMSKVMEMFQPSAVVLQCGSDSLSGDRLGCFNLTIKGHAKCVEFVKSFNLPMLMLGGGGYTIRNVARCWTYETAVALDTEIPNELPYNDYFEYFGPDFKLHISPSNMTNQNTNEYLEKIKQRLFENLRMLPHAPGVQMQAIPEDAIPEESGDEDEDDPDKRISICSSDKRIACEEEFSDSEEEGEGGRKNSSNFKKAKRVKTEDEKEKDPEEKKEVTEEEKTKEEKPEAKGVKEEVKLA

[11] = test system: HCC 2998; experiment: Growth inhibition of human HCC 2998 cells measured after 48 hrs by sulforhodamine B assay; assay type: functional; summary of the method: as §1
[12] = Growth inhibition of human HBC4 cells measured after 48 hrs by sulforhodamine B assay; assay type: functional; summary of the method: as §1
[13] = test system: MKN-45; experiment: Growth inhibition of human MKN-45 cells measured after 48 hrs by sulforhodamine B assay; assay type: functional; summary of the method: as §1
[14] = test system: PC-3; experiment: Growth inhibition of human PC-3 cells measured after 48 hrs by sulforhodamine B assay; assay type: functional; summary of the method: as §1
[15] = test system: HCT-116; experiment: Growth inhibition of human HCT-116 cells measured after 48 hrs by sulforhodamine B assay; assay type: functional; summary of the method: as §1
[16] = test system: DMS-114; experiment: Growth inhibition of human DMS-114 cells measured after 48 hrs by sulforhodamine B assay; assay type: functional; summary of the method: as §1
[17] = test system: MCF7; experiment: Growth inhibition of human MCF7 cells measured after 48 hrs by sulforhodamine B assay; assay type: functional; summary of the method: as §1
[18] = test system: MKN-28; experiment: Growth inhibition of human MKN-28 cells measured after 48 hrs by sulforhodamine B assay; assay type: functional; summary of the method: as §1
[19] = test system: A549; experiment: Growth inhibition of human A549 cells measured after 48 hrs by sulforhodamine B assay; assay type: functional; summary of the method: as §1
[20] = Growth inhibition of human HBC5 cells measured after 48 hrs by sulforhodamine B assay; assay type: functional; summary of the method: as §1
[21] = test system: U-251; experiment: Growth inhibition of human U-251 cells measured after 48 hrs by sulforhodamine B assay; assay type: functional; summary of the method: as §1
[22] = test system: MKN-1; experiment: Growth inhibition of human MKN-1 cells measured after 48 hrs by sulforhodamine B assay; assay type: functional; summary of the method: as §1
[23] = test system: OVCAR-5; experiment: Growth inhibition of human OVCAR-5 cells measured after 48 hrs by sulforhodamine B assay; assay type: functional; summary of the method: as §1
[24] = test system: SK-OV-3; experiment: Growth inhibition of human SK-OV-3 cells measured after 48 hrs by sulforhodamine B assay; assay type: functional; summary of the method: as §1
[25] = test system: OVCAR-4; experiment: Growth inhibition of human OVCAR-4 cells measured after 48 hrs by sulforhodamine B assay; assay type: functional; summary of the method: as §1
[26] = test system: MKN-74; experiment: Growth inhibition of human MKN-74 cells measured after 48 hrs by sulforhodamine B assay; assay type: functional; summary of the method: as §1
[27] = test system: SNB-78; experiment: Growth inhibition of human SNB-78 cells measured after 48 hrs by sulforhodamine B assay; assay type: functional; summary of the method: as §1
[28] = test system: SNB-75; experiment: Growth inhibition of human SNB-75 cells measured after 48 hrs by sulforhodamine B assay; assay type: functional; summary of the method: as §1
[29] = test system: DU-145; experiment: Growth inhibition of human DU-145 cells measured after 48 hrs by sulforhodamine B assay; assay type: functional; summary of the method: as §1
[30] = Selectivity index, ratio of IC50 for mouse HDAC6 expressed in 293T cells to IC50 for human HDAC1 expressed in 293T cells using Ac-KGLGK(Ac)-MCA as substrate incubated for 30 mins in presence of 0.1 mM DTT by fluorescence plate reader assay; conditions: 0.5 h
Summary of the method: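 Ratio of HDAC6 IC₅₀ to HDAC1 IC₅₀, taken as selectivity for class I HDAC1 over class II HDAC6. Both enzyme assays were run in the presence of 0.1 mM DTT.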

[31] = test system: OVCAR-8; experiment: Growth inhibition of human OVCAR-8 cells measured after 48 hrs by sulforhodamine B assay; assay type: functional; summary of the method: as §1
[32] = biological target: T1, Protein deacetylase HDAC6 (Mus musculus, UniProt Q9Z2V5); experiment: Inhibition of mouse HDAC6 expressed in 293T cells using Ac-KGLGK(Ac)-MCA as substrate incubated for 30 mins in presence of 0.1 mM DTT by fluorescence plate reader assay; design: species or system HEK293T
T1 sequence (Q9Z2V5 whole entry): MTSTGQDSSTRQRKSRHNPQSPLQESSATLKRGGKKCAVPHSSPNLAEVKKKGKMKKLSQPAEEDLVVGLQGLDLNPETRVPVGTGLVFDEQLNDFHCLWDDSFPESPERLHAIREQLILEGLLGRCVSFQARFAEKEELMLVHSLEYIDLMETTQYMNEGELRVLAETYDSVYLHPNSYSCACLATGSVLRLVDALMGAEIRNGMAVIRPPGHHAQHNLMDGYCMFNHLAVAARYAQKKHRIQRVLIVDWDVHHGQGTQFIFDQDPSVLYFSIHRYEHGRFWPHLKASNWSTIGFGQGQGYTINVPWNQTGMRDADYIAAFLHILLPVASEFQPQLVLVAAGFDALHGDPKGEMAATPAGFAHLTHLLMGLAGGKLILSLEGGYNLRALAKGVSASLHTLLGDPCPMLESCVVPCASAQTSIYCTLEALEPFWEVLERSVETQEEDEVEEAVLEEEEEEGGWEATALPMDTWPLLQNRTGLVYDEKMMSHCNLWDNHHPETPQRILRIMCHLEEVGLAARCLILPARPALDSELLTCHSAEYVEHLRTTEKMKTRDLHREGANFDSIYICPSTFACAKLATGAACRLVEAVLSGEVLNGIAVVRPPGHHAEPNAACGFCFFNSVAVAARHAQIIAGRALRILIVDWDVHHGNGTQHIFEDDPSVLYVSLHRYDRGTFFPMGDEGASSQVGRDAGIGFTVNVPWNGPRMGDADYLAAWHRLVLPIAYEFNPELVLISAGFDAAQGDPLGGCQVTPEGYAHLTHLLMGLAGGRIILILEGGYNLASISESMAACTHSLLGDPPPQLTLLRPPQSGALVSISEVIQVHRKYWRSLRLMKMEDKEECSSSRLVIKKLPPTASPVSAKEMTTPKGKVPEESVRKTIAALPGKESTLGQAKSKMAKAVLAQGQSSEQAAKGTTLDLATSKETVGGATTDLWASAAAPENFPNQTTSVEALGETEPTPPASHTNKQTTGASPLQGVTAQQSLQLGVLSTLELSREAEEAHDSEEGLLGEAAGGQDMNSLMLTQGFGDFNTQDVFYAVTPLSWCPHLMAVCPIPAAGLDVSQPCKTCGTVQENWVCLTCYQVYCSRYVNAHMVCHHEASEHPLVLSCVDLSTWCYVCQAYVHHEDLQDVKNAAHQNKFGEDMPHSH
Summary of the method: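 HDAC enzyme assay run in the presence of 0.1 mM dithiothreitol (DTT); IC₅₀ determined.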

[33] = test system: OVCAR-3; experiment: Growth inhibition of human OVCAR-3 cells measured after 48 hrs by sulforhodamine B assay; assay type: functional; summary of the method: as §1
[34] = test system: SF-539; experiment: Growth inhibition of human SF-539 cells measured after 48 hrs by sulforhodamine B assay; assay type: functional; summary of the method: as §1
[35] = Growth inhibition of human BSY1 cells measured after 48 hrs by sulforhodamine B assay; assay type: functional; conditions: BSY-1; summary of the method: as §1
[36] = test system: DMS-273; experiment: Growth inhibition of human DMS-273 cells measured after 48 hrs by sulforhodamine B assay; assay type: functional; summary of the method: as §1
[37] = test system: NCI-H23; experiment: Growth inhibition of human NCI-H23 cells measured after 48 hrs by sulforhodamine B assay; assay type: functional; summary of the method: as §1
[38] = test system: HT-29; experiment: Growth inhibition of human HT-29 cells measured after 48 hrs by sulforhodamine B assay; assay type: functional; summary of the method: as §1
[39] = test system: NCI-H522; experiment: Growth inhibition of human NCI-H522 cells measured after 48 hrs by sulforhodamine B assay; assay type: functional; summary of the method: as §1
[40] = test system: HCT-15; experiment: Growth inhibition of human HCT-15 cells measured after 48 hrs by sulforhodamine B assay; assay type: functional; summary of the method: as §1
[41] = test system: SF-295; experiment: Growth inhibition of human SF-295 cells measured after 48 hrs by sulforhodamine B assay; assay type: functional; summary of the method: as §1
[42] = test system: SF-268; experiment: Growth inhibition of human SF-268 cells measured after 48 hrs by sulforhodamine B assay; assay type: functional; summary of the method: as §1

CC(C)[C@H]1NC(=O)C[C@H]2/C=C/CCSSC[C@@H](NC1=O)C(=O)N[C@H](C)C(=O)NCC(=O)O2
GI50 [1]: 15 nM
GI50 [2]: 410 nM
GI50 [3]: 110 nM
GI50 [4]: 270 nM
GI50 [5]: 110 nM
GI50 [6]: 21 nM
GI50 [7]: 260 nM
GI50 [8]: 11 nM
GI50 [9]: 20 nM
IC50 [10]: 2.1 nM
GI50 [11]: 14 nM
GI50 [12]: 30 nM
GI50 [13]: 500 nM
GI50 [14]: 70 nM
GI50 [15]: 10 nM
GI50 [16]: 17 nM
GI50 [17]: 37 nM
GI50 [18]: 440 nM
GI50 [19]: 15 nM
GI50 [20]: 160 nM
GI50 [21]: 19 nM
GI50 [22]: 36 nM
GI50 [23]: 14 nM
GI50 [24]: 19 nM
GI50 [25]: 100 nM
GI50 [26]: 35 nM
GI50 [27]: 10 nM
GI50 [28]: 10 nM
GI50 [29]: 21 nM
Ratio IC50 [30]: 480
GI50 [31]: 31 nM
IC50 [32]: 1010 nM
GI50 [33]: 22 nM
GI50 [34]: 10 nM
GI50 [35]: 36 nM
GI50 [36]: 89 nM
GI50 [37]: 31 nM
GI50 [38]: 13 nM
GI50 [39]: 10 nM
GI50 [40]: 6700 nM
GI50 [41]: 71 nM
GI50 [42]: 31 nM
